KDM4C inh = inhibitors of GASC-1 (KDM4C) histone demethylase, primary screen, biochemical, single concentration HTS | GST-KDM4C 2-372, H3K9me3 peptide, LANCE TR-FRET | hit rate 0.15% among 96,000 | inhibition, % at 12.5 µM | Lysine-specific demethylase 4C (Homo sapiens), Q9H3R0 | AID 720574, 2013;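 active = mean replicate inhibition above about 25%, with at least 55% of replicates also reaching it, limit read from the data, passing the limit was not always enough; inconclusive = only one of those two conditions met; inactive = neither condition met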
Target sequence (Q9H3R0 2-372 limits assumed): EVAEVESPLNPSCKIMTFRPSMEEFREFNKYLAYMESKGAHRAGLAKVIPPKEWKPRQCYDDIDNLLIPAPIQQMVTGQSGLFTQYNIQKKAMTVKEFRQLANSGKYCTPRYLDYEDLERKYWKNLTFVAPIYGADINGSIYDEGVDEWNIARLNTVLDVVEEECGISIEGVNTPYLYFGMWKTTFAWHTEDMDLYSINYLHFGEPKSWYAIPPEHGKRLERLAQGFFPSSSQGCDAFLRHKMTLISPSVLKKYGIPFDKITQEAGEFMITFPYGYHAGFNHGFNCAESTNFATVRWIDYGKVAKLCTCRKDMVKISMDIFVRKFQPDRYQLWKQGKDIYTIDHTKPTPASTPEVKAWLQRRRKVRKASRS
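reagent = H3K9me3 peptide substrate, Fe(II), 2-oxoglutarate | system = GST-tagged GASC-1 (JMJD2C) catalytic fragment, aa 2-372 | amount = enzyme final amount 10 nM | read-out = Fall in 671/618 emission ratio as inhibition | medium = HEPES buffer, pH 7.5, plus ascorbate | schedule = 30 min reaction, 60 min detection, RT | measured by = LANCE TR-FRET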
T cruzi growth-1 = T. cruzi intracellular proliferation inhibitors, primary screen, cell-based, beta-gal Tulahuen parasites, NIH3T3 host, luminescence; T. cruzi beta-gal in NIH3T3, GalScreen luminescence, 90 h; inhibition, % at 8.34 µM; hit rate 5.9% among 77,000;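 active = mean inhibition above about 93%, with at least 55% of replicates each passing it, limit read from the data, passing the limit was not always enough; inconclusive = only one of those two conditions holds; inactive = neither condition holds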
IDH1 mut inh = inhibitors of IDH1 R132H reductase, primary screen, biochemical, plate reader, single point; inhibition, % at 10 µM; hit rate 0.18% among 70,000; diaphorase/resazurin fluorescence, 60 min; in the data active = inhibition above about 34%; inconclusive = no clear call, values can overlap the other calls; inactive = below about 11%;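 note: 0% = DMSO and 100% = no enzyme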
Target sequence (O75874 whole entry R132H): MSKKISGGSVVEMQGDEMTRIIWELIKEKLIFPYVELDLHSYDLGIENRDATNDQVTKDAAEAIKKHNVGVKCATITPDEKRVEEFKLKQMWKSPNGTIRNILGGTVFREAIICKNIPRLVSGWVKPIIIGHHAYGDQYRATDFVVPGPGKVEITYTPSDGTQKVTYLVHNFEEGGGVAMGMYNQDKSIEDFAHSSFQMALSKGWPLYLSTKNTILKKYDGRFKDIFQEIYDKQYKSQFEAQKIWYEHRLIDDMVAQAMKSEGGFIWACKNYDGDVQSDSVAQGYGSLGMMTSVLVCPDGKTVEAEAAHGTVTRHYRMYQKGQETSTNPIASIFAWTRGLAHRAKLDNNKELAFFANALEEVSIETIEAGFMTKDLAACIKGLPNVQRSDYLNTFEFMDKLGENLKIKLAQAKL
T cruzi growth-2 = T. cruzi intracellular proliferation inhibitors, confirmation, cell-based, NIH3T3 host, beta-gal parasite, luminescence, cherry-pick; T. cruzi beta-gal in NIH3T3, GalScreen luminescence, 90 h; shares compounds with T cruzi growth-1; hit rate 72% among 5,600; inhibition, % at 8.35 µM;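 active = mean replicate inhibition above about 95% and at least 55% of replicates individually reaching it, limit read from the data; inconclusive = only one of the two criteria is met; inactive = neither criterion is met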
T cruzi growth-3 = inhibitors of intracellular T. cruzi replication, confirmation, NIH3T3 host cells, beta-gal parasites, cherry-pick, set 2; T. cruzi beta-gal in NIH3T3, GalScreen luminescence, 90 h; AID 651740, 2012; inhibition, % at 2.09 µM; hit rate 21% among 5,600; shares compounds with T cruzi growth-1;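 active = mean inhibition above about 95%, with at least 55% of replicates also reaching it, limit read from the data; inconclusive = meets just one of the two conditions; inactive = meets neither condition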;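 note: plate controls were neutral control median for no effect and positive control median for full effect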
NIH3T3 tox = cytotoxicity in mouse NIH/3T3 fibroblasts, confirmation, cytotoxicity control for T. cruzi proliferation inhibitor project, cell-based, cherry-pick, single point. NIH/3T3 viability, CellTiter-Glo ATP luminescence, 90 h. AID 651742, 2012. hit rate 14% among 5,600. cytotoxicity (signal decrease), % at 8.35 µM. shares compounds with T cruzi growth-1;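 active = mean signal decrease across replicates above about 35% based on untreated-well scatter, with enough replicates individually passing, limit read from the data; inconclusive = no rule stated though some were filed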;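 note: 0% = median of neutral control wells and 100% = median of positive control wells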
3T3 cytotox 2 = NIH/3T3 fibroblast cytotoxicity, confirmation, cytotoxicity control, cell-based, cherry-pick, single point, set 2 | shares compounds with T cruzi growth-1 | NIH/3T3 viability, CellTiter-Glo ATP luminescence, 90 h | inhibition, % at 24.9 µM | hit rate 56% among 5,600 | AID 651744, 2012;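 active = mean loss of cell viability signal at or above a set limit, and enough replicates individually reaching it; inconclusive = meets only the mean limit or only the replicate share; inactive = meets neither condition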;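 note: 0% = median of neutral control wells and 100% = median of positive control wells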
* marks the source's active call; other numbers are inactive results; ? = inconclusive; nt = no result shown. The entries come from a sample that favours hits as a whole.

SMILES | KDM4C inh | T cruzi growth-1 | IDH1 mut inh | T cruzi growth-2 | T cruzi growth-3 | NIH3T3 tox | 3T3 cytotox 2
C[C@@H]1CN([C@@H](C)CO)C(=O)c2cc(NC(=O)Cc3cn(C)c4ccccc34)ccc2O[C@H]1CN(C)S(=O)(=O)c1ccccc1 | nt | 38.8 | nt | nt | nt | nt | nt
O=C(C[C@H]1CC[C@@H](NS(=O)(=O)c2cccc(F)c2)[C@@H](CO)O1)NCc1ccc2c(c1)OCO2 | 2.0 | -1.5 | 0.3 | nt | nt | nt | nt
COc1ccccc1-c1ccc2c(c1)O[C@H](CN(C)C(=O)c1ccccc1)[C@@H](C)CN([C@@H](C)CO)S2(=O)=O | -0.4 | 19.0 | -0.2 | nt | nt | nt | nt
C[C@H]1CN([C@@H](C)CO)S(=O)(=O)c2ccc(-c3ccccc3F)cc2O[C@H]1CN(C)C | 1.0 | 63.9 | 1.0 | nt | nt | nt | nt
CO[C@H]1CN(C)C(=O)c2ccc(NC(=O)C3CC3)cc2OC[C@@H](C)N(C(=O)c2cccnc2)C[C@@H]1C | -0.4 | 108.6* | -0.5 | -18.0 | -18.2 | -11.7 | -3.9
N#C[C@@H]1[C@H](c2ccc(-c3ccccc3)cc2)[C@@H](CO)N1C(=O)Cc1ccccc1 | -1.7 | 100.9* | nt | 107.6* | 51.0 | 21.5 | 53.0*
CO[C@H]1CN(C)C(=O)c2ccc(NC(=O)c3nc4ccccc4s3)cc2OC[C@@H](C)N(Cc2cccnc2)C[C@H]1C | 3.8 | ? | nt | 104.9* | 87.9 | 11.3 | 59.0*
COc1ccc(-c2ccc([C@@H]3[C@H]4CN(C(=O)c5ccc(F)cc5)CCCCN4[C@H]3CO)cc2)cc1 | 1.2 | 71.2 | nt | nt | nt | nt | nt
CC(C)C#Cc1ccc2c(c1)O[C@H](CN(C)C(=O)c1ccccc1)[C@H](C)CN([C@@H](C)CO)S2(=O)=O | -0.7 | 98.4 | -0.3 | nt | nt | nt | nt
C[C@@H]1CN([C@@H](C)CO)S(=O)(=O)c2ccc(-c3ccccc3)cc2O[C@@H]1CN(C)Cc1cccnc1 | 0.1 | 90.4 | nt | nt | nt | nt | nt
C[C@@H]1CCCCO[C@H](CN(C)Cc2ccc(C(F)(F)F)cc2)[C@H](C)CN([C@@H](C)CO)C(=O)c2cc(NC(=O)c3ccncc3)ccc2O1 | 0.3 | 90.1 | nt | nt | nt | nt | nt
CC(C)CC#Cc1ccc2c(c1)O[C@@H](CN(C)Cc1ccc(F)cc1)[C@@H](C)CN([C@H](C)CO)S2(=O)=O | -2.2 | 101.8 | -0.4 | nt | nt | nt | nt
C[C@@H]1CN([C@H](C)CO)S(=O)(=O)c2ccc(C#CC(C)(C)O)cc2O[C@H]1CN(C)C | 0.8 | -7.3 | -1.1 | nt | nt | nt | nt
Cc1ccccc1-c1ccc([C@H]2[C@@H](CO)N3CCCCN(C(=O)c4cccnc4)C[C@@H]23)cc1 | 0.0 | 102.5* | nt | 99.5* | 102.4* | 37.7* | 48.7*
C[C@@H]1CCCCO[C@@H](CN(C)Cc2ccc(Cl)c(Cl)c2)[C@H](C)CN([C@@H](C)CO)C(=O)c2cc(NC(=O)Nc3ccc(F)cc3)ccc2O1 | 1.2 | 103.6* | 0.5 | 101.4* | 117.3* | 5.2 | 17.7
Cc1noc(C)c1S(=O)(=O)N(C)C[C@H]1OCCCC[C@@H](C)Oc2ccc(NC(=O)Nc3cccc4ccccc34)cc2C(=O)N([C@@H](C)CO)C[C@H]1C | -6.8 | 113.4* | nt | 101.8* | 59.5 | -5.8 | -35.0
O=C(Nc1cccc(F)c1)N[C@@H]1CC[C@H](CCNS(=O)(=O)c2cccc(Cl)c2)O[C@H]1CO | -2.0 | 114.7* | -0.6 | -26.6 | -10.1 | -20.3 | -7.9
C[C@@H]1CN([C@@H](C)CO)S(=O)(=O)c2ccc(-c3ccncc3)cc2O[C@H]1CN(C)Cc1cncnc1 | -0.1 | 107.8* | -0.3 | 103.6* | 104.2* | 3.5 | 44.8*
C[C@H](CO)N1C[C@H](C)[C@@H](CN(C)C(=O)Nc2cccc3ccccc23)Oc2c(NC(=O)Nc3ccc(C(F)(F)F)cc3)cccc2C1=O | 0.0 | 97.1* | nt | 104.0* | 48.8 | 29.9 | 103.2*
C[C@@H]1CN([C@H](C)CO)S(=O)(=O)c2ccc(-c3ccccc3F)cc2O[C@H]1CN(C)Cc1cccnc1 | 5.1 | 94.8 | 0.5 | nt | nt | nt | nt
O=C(C[C@@H]1CC[C@@H]2[C@H](COC[C@H](O)CN2C(=O)Nc2ccc(Cl)cc2)O1)NCCc1ccncc1 | -0.6 | 98.7* | nt | 99.2* | 80.4 | 9.6 | -3.1
C/C=C/c1ccc([C@H]2[C@H]3CN(S(=O)(=O)c4cccc(C)c4)CCCCN3[C@H]2CO)cc1 | -1.3 | 86.1 | nt | nt | nt | nt | nt
COc1ccc(NC(=O)Nc2ccc3c(c2)C(=O)N([C@H](C)CO)C[C@H](C)[C@H](CN(C)S(=O)(=O)c2ccc(OC)cc2)OCCCC[C@@H](C)O3)cc1 | -0.6 | 10.4 | nt | nt | nt | nt | nt
C[C@@H]1CCCCO[C@@H](CN(C)S(=O)(=O)c2cn(C)cn2)[C@H](C)CN([C@H](C)CO)C(=O)c2cc(NS(=O)(=O)c3ccc(F)cc3)ccc2O1 | 16.9 | 29.1 | -9.8 | nt | nt | nt | nt
Cc1ccc(S(=O)(=O)N(C)C[C@H]2Oc3c(NC(=O)Nc4ccccc4)cccc3C(=O)N([C@H](C)CO)C[C@@H]2C)cc1 | 0.1 | 22.6 | 0.2 | nt | nt | nt | nt
SMILES | KDM4C inh | T cruzi growth-1 | IDH1 mut inh | T cruzi growth-2 | T cruzi growth-3 | NIH3T3 tox | 3T3 cytotox 2
COc1ccc(CN(C)C[C@@H]2Oc3c(NC(=O)CCCCCC(=O)Nc4ccccc4N)cccc3C(=O)N([C@@H](C)CO)C[C@H]2C)cc1 | -2.1 | nt | nt | nt | nt | nt | nt
COc1ccc2c3c([nH]c2c1)[C@H](CO)N(C(=O)c1cccnc1)CC31CCN(C(=O)CN(C)C)CC1 | 1.0 | nt | nt | nt | nt | nt | nt
CC(C)NC(=O)N(C)C[C@H]1Oc2cc(C#Cc3cccc(F)c3)ccc2S(=O)(=O)N([C@H](C)CO)C[C@@H]1C | 9.3 | 4.5 | 0.9 | nt | nt | nt | nt
C[C@H](CO)N1C[C@H](C)[C@@H](CN(C)C(=O)c2ccccc2)Oc2cc(C3=CCCC3)ccc2S1(=O)=O | 1.9 | 83.1 | -0.1 | nt | nt | nt | nt
O=C(Nc1ccc(C(F)(F)F)cc1)Nc1ccc2c(c1)[C@H]1C[C@@H](CC(=O)N3CCc4ccccc4C3)O[C@H](CO)[C@H]1O2 | -2.5 | ? | 0.3 | 89.3 | 111.6* | 31.0 | 39.5*
O=C(C[C@H]1C=C[C@@H](NC(=O)C2CC2)[C@@H](CO)O1)NCCCN1CCOCC1 | -2.2 | nt | 0.4 | nt | nt | nt | nt
C[C@H](CO)N1C[C@H](C)[C@H](CN(C)Cc2ccccc2)Oc2ccc(NS(=O)(=O)c3cccs3)cc2C1=O | -1.4 | 32.5 | -0.6 | nt | nt | nt | nt
C[C@@H]1CN([C@H](C)CO)C(=O)c2cc(NC(=O)Nc3ccc(F)cc3)ccc2O[C@@H](C)CCCCO[C@H]1CN(C)S(=O)(=O)c1cccs1 | -0.1 | 33.4 | nt | nt | nt | nt | nt

Assay outcomes from PubChem BioAssay.
